Reference: ChEMBL document CHEMBL1156144, “Biaryl ethers as novel non-nucleoside reverse transcriptase inhibitors with improved potency against key mutant viruses” (J Med Chem, 2009)

How the values were obtained:
[1] = Inhibition of RNA-dependent DNA polymerase activity of wild type HIV reverse transcriptase assessed as BrdU incorporation by standard ECL assay; set-up: species or system Human immunodeficiency virus
Method in brief: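 Purified recombinant wild-type RT polymerase activity was measured using a 500-nt heteropolymeric RNA template and a biotinylated DNA primer. BrdU incorporation was detected with a ruthenylated anti-BrdU antibody by electrochemiluminescence. Ki is the geometric mean of at least two determinations, each within 25% of the mean.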

[2] = molecular target: Human immunodeficiency virus type 1 reverse transcriptase (Human immunodeficiency virus 1, UniProt Q72547, K103N); assay: Inhibition of RNA-dependent DNA polymerase activity of recombinant HIV reverse transcriptase K103N mutant assessed as BrdU incorporation by standard ECL assay
[3] = test system: Human immunodeficiency virus; assay: Antiviral activity against wild type HIV H9-3B infected in human MT2 cells assessed as inhibition of viral replication measuring p24 level after 3 days in presence of 10% fetal bovine serum; type: functional; conditions: Human immunodeficiency virus 1, MT2, Serum; read-out: CIC95
Method in brief: (§1)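 Multiple-cycle spread assay in MT2 cells with wild-type H9IIIB virus. Cells were infected overnight at moi ≈ 0.01 without compound, washed, then cultured 3 days across varying compound concentrations in RPMI 1640 with 10% FBS or 50% NHS. p24 was measured in supernatants. CIC95 is the lowest concentration inhibiting replication ≥95%, as the geometric mean of ≥2 determinations.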

[4] = test system: Human immunodeficiency virus; assay: Antiviral activity against wild type HIV H9-3B infected in human MT2 cells assessed as inhibition of viral replication measuring p24 level after 3 days in presence of 50% normal human serum; type: functional; conditions: Human immunodeficiency virus 1, H9-3B, 72 h, read-out: CIC95; method in brief: as §1
[5] = test system: Human immunodeficiency virus; assay: Antiviral activity against HIV with reverse transcriptase K103N mutant infected in human MT2 cells assessed as inhibition of viral replication measuring p24 level after 3 days in presence of 10% fetal bovine serum; type: functional; conditions: Human immunodeficiency virus 1, MT2, Serum, 72 h; read-out: CIC95
Method in brief: (§2)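 Multiple-cycle replication (Spread) assay in MT2 cells with H9IIIB-background mutant virus. Cells were infected overnight at moi ≈ 0.01 without compound, washed, then cultured 3 days across a range of compound concentrations in medium with 10% FBS. p24 was measured in supernatants. CIC95 is the lowest concentration inhibiting replication by ≥95%, reported as the geometric mean of ≥2 determinations.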

[6] = Clearance in Sprague-Dawley rat at 2 mg/kg, iv; type: ADME, organism-based; set-up: dose 2 mg/kg, route intravenous; conditions: in vivo
[7] = Volume of distribution in Sprague-Dawley rat at 2 mg/kg, iv; type: ADME, organism-based; set-up: dose 2 mg/kg, route intravenous; conditions: in vivo
Rattus norvegicus = assay: AUC in Sprague-Dawley rat at 2 mg/kg, iv; type: ADME, organism-based, Plasma; set-up: dose 2 mg/kg, route intravenous; conditions: in vivo
[8] = Half life in Sprague-Dawley rat at 2 mg/kg, iv; type: ADME, organism-based; set-up: dose 2 mg/kg, route intravenous; conditions: in vivo
[9] = test system: Human immunodeficiency virus; assay: Antiviral activity against HIV with reverse transcriptase Y181C mutant infected in human MT2 cells assessed as inhibition of viral replication measuring p24 level after 3 days in presence of 10% fetal bovine serum; type: functional; conditions: Human immunodeficiency virus 1, MT2, Serum, 72 h; read-out: CIC95; method in brief: as §2
[10] = test system: Human immunodeficiency virus; assay: Antiviral activity against HIV with reverse transcriptase K103N/Y181C double mutant infected in human MT2 cells assessed as inhibition of viral replication measuring p24 level after 3 days in presence of 10% fetal bovine serum; type: functional; conditions: Human immunodeficiency virus 1, MT2, Serum, 72 h; read-out: CIC95; method in brief: as §2

In the case of `N#Cc1cc(Cl)cc(Oc2cc(F)c(Cl)c(OCc3n[nH]c4nc(N)ccc34)c2)c1`, the Ki [1] is reported as 120 nM, the Ki [2] is reported as over 910 nM and the IC95 [3] is reported as 2.78 µM. It also gave an IC95 [4] of over 8.33 µM and an IC95 [5] of over 8.33 µM.
With `CNc1ccc2c(COc3ccc(Cl)c(Oc4cc(Cl)cc(C#N)c4)c3)noc2n1` the Ki [1] was 0.3 nM, the Ki [2] was 0.9 nM and the IC95 [3] was 0.103 µM. For the same compound, the IC95 [4] was 0.103 µM, the IC95 [5] was 0.309 µM and the clearance [6] was 24.6 mL/min/kg. It also gave a Vd [7] of 2 L/kg, an AUC (Rattus norvegicus) of 0.8 µM and a half-life [8] of 120 min.
With `N#Cc1cc(Cl)cc(Oc2cc(OCc3n[nH]c4ncccc34)cc(Cl)c2Cl)c1` the Ki [1] was 2.7 nM, the Ki [2] was 4.6 nM and the IC95 [3] was 0.018 µM. For the same compound, the IC95 [4] was 0.103 µM, the IC95 [5] was 0.034 µM and the IC95 [9] was 0.031 µM. The IC95 [10] was 0.277 µM, the clearance [6] was 5.5 mL/min/kg and the Vd [7] was 1.8 L/kg. It also gave an AUC (Rattus norvegicus) of 3.5 µM and a half-life [8] of 564 min.
`N#Cc1cc(Cl)cc(Oc2cc(OCc3noc4ncccc34)ccc2Cl)c1` gave a Ki [1] of 1.6 nM, a Ki [2] of 2.1 nM and an IC95 [3] of 0.019 µM. It also gave an IC95 [4] of 0.103 µM, an IC95 [5] of 0.103 µM and an IC95 [9] of 0.093 µM. For the same compound, the IC95 [10] was 0.278 µM.
`Cc1cc(OCc2n[nH]c3ncccc23)cc(Oc2cc(Cl)cc(C#N)c2)c1Cl` showed a Ki [1] of 0.4 nM, a Ki [2] of 1.9 nM and an IC95 [3] of 0.011 µM. It also gave an IC95 [4] of 0.103 µM, an IC95 [5] of 0.103 µM and an IC95 [9] of 0.031 µM. For the same compound, the IC95 [10] was 0.278 µM.
Compound `N#Cc1cc(Cl)cc(Oc2cc(OCc3noc4nc(N5CCOCC5)ccc34)ccc2Cl)c1` has a Ki [1] of 1.8 nM, a Ki [2] of 8.6 nM and an IC95 [3] of 0.103 µM. The IC95 [4] was 0.956 µM and the IC95 [5] was 0.926 µM.
With `N#Cc1cc(Cl)cc(Oc2cc(F)cc(OCc3n[nH]c4nc(N)ccc34)c2)c1` the Ki [1] was 2 nM, the Ki [2] was 3.3 nM and the IC95 [3] was under 0.0038 µM. For the same compound, the IC95 [4] was 0.103 µM and the IC95 [5] was 0.309 µM.
`N#Cc1cc(Cl)cc(Oc2cc(OCc3noc4nc(C5=NCCN5)ccc34)ccc2Cl)c1` showed a Ki [1] of 2.3 nM, a Ki [2] of 6.3 nM and an IC95 [3] of 0.309 µM. For the same compound, the IC95 [4] was 0.309 µM and the IC95 [5] was 0.309 µM.
In the case of `N#Cc1cc(Cl)cc(Oc2ccc(Cl)c(OCc3n[nH]c4ncccc34)c2)c1`, the Ki [1] is reported as 17 nM, the Ki [2] is reported as 140 nM and the IC95 [3] is reported as over 8.3 µM. For the same compound, the IC95 [4] was over 8.3 µM and the IC95 [5] was over 8.3 µM.
Work on `N#Cc1cc(Cl)cc(Oc2cc(OCc3n[nH]c4ncccc34)cc(F)c2Cl)c1` yielded a Ki [1] of 0.5 nM, a Ki [2] of 0.9 nM and an IC95 [3] of 0.016 µM. It also gave an IC95 [4] of 0.059 µM, an IC95 [5] of 0.011 µM and an IC95 [9] of 0.031 µM. It also gave an IC95 [10] of 0.093 µM.
